Data as given in paper PMC10077533 (ACS Omega, 2023).

Tests used:
[1] = tested on: calf-thymus DNA (ct-DNA); settings: classical DNA intercalator, comparison value; cited from earlier work
[2] = tested on: ct-DNA; settings: obtained from the literature; cited from earlier work
[3] = tested on: MDA-MB-468 breast cancer cells; assay: JC-1 staining, mitochondrial membrane potential by flow cytometry; format: cell-based, human; settings: MDA-MB-468, positive control, 5μM CCCP
[4] = tested on: MDA-MB-468 breast cancer cells; assay: γ-H2AX staining, detection of DNA damage; format: cell-based, human; settings: MDA-MB-468, 50 μM
Procedure, shortened: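 MDA-MB-468 cells treated with test compound, then immunocytochemically stained for γ-H2AX, with untreated cells as control. DNA damage imaged as red fluorescence, and red fluorescence intensity quantified.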

CC[n+]1c(-c2ccccc2)c2cc(N)ccc2c2ccc(N)cc21 [EtBr, ethidium bromide]
Kb value of EtBr (KEtBr) [1]: 7 × 10^5 M^–1
KEtBr, EtBr binding constant [2]: 1.0 × 10^7 M^–1

N#CC(C#N)=NNc1cccc(Cl)c1 [CCCP, carbonyl cyanide m-chlorophenylhydrazone]
cells with damaged mitochondria (JC-1 monomers) [3]: 76.98%
cells with healthy mitochondria (red + green fluorescing JC-1 aggregates) [3]: 22.08%

N.N.[Cl][Pt][Cl] [cisplatin]
γH2AX (phosphorylated histone) staining [4]: DNA damage
